Article PMC3228889 (International Journal of Cancer. Journal International du …, 2011)
Where two headings read alike, the source gives them in different places.

Tests used:
STAT3 [1] = biological target: T1, STAT3 (Homo sapiens, UniProt P40763); assay: Western blot, IL-6 and IFN-α induced STAT3 phosphorylation; assay type: cell-based; conditions: MM.1S, 2 hours pre-treatment, 30 minutes stimulation
MM1.S MM cells = assay: MTT viability of MM1.S cells; assay type: cell-based, human
STAT3 [2] = biological target: T1, STAT3; assay: STAT3 DNA binding activity in nuclear extracts; assay type: cell-based; conditions: 24 hours, U266 and ARH-77 MM cells
STAT4 = STAT4 (Homo sapiens, UniProt Q14765); assay: Western blot, IL-4 induced STAT4 phosphorylation; assay type: cell-based; conditions: IM-9 human MM cells
In short: (§1)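 IM-9 cells were serum-starved for 24 h, then left untreated or pre-treated for 2 h with test compound (2.5–10 μM), a reference STAT3 inhibitor (2.5–20 μM) or DMSO. IL-4 (25ng/ml) was added, and cells were harvested 30 min later. Blots of RIPA lysates were probed for p-STAT4 (Tyr693) or p-STAT6 (Tyr641).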

ERK(1/2) = assay: Western blot, ERK; assay type: cell-based, human
In short: (§2)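 MM cells were treated with test compound (2.5, 5 or 10μM) or DMSO for 24 h, then lysed in cold RIPA buffer with protease inhibitors. Lysates were run on SDS-PAGE, transferred to PVDF and probed with antibodies to p-ERK1/2 (Thr202/Tyr204), p-Src (Tyr416), p-mTOR (Ser2448), or cleaved caspase-3 and cleaved PARP. Detection was by enhanced chemiluminescence, with GAPDH as loading control.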

PAK2 = PAK2 (Homo sapiens, UniProt Q13177); conditions: read-out: IC50 kinase activity, PAK2; 10 concentrations, 100 μM highest
Src = assay: Western blot, Src phosphorylation; assay type: cell-based, human; conditions: U266 and ARH-77 MM cells
In short: as §2

IKKb = IKKb (Homo sapiens, UniProt O14920); conditions: read-out: IC50 kinase activity, IKKb; 10 concentrations, 100 μM highest
PKC-d = PKC-d (Homo sapiens, UniProt Q05655); conditions: read-out: IC50 kinase activity, PKC-d; 10 concentrations, 100 μM highest
FGFR2 = FGFR2 (Homo sapiens, UniProt P21802); conditions: read-out: IC50 kinase activity, FGFR2; 10 concentrations, 100 μM highest
RPMI-8226 = assay: Western blot, cleaved caspase-3 and PARP; assay type: cell-based, human; conditions: IL-6 independent RPMI-8226, P-STAT3 too low to be detected
In short: as §2

U266 MM cells [3] = assay: Annexin-V/PI flow cytometry apoptosis; assay type: cell-based, human; conditions: 24 hours
In short: (§3)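 Cells were treated with test compound or DMSO for 24 h, harvested, washed in cold PBS and resuspended in 1× binding buffer at 1 × 10^6 cells/ml. Annexin V-FITC and PI were added for 15 min at RT in the dark. Analysis was by flow cytometry within 1 h. Results come from at least 3 independent experiments, compared with DMSO by Mann-Whitney test.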

STAT6 = STAT6 (Homo sapiens, UniProt P42226); assay: Western blot, IL-4 induced STAT6 phosphorylation; assay type: cell-based; conditions: IM-9 human MM cells
In short: as §1

[4] = test system: normal human marrow [CD138(−)] cells; conditions: 10μM, 24h, MTS
[5] = test system: normal human peripheral blood lymphocytes
ARH-77 MM tumor cells = assay: Mouse xenograft model; assay type: in vivo, NOD/SCID mice; conditions: 5 mg/kg daily intraperitoneal, vs DMSO
BMX = BMX (Homo sapiens, UniProt P51813); conditions: read-out: IC50 kinase activity, BMX; 10 concentrations, 100 μM highest
STAT3 [6] = biological target: T1, STAT3; assay: Western blot, constitutive STAT3 phosphorylation; assay type: cell-based
In short: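 U266 and ARH-77 cells were treated with test compound or DMSO for 24 h. Primary CD138+ patient cells were isolated by positive magnetic selection (n=3 patients). Cells were lysed in cold RIPA buffer with protease inhibitors, run on SDS-PAGE and transferred to PVDF. Blots were probed for p-STAT3 (Tyr705) and total STAT3 and developed by chemiluminescence, with GAPDH as loading control.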

JNK1 = JNK1 (Homo sapiens, UniProt P45983); conditions: read-out: IC50 kinase activity, JNK1; 10 concentrations, 100 μM highest
PDGFR-a = PDGFR-a (Homo sapiens, UniProt P16234); conditions: read-out: IC50 kinase activity, PDGFR-a; 10 concentrations, 100 μM highest
PAK1 = PAK1 (Homo sapiens, UniProt Q13153); conditions: read-out: IC50 kinase activity, PAK1; 10 concentrations, 100 μM highest
[7] = 5 mg/kg daily intraperitoneal, vs vehicle-treated mice
mTOR = assay: Western blot, mTOR phosphorylation; assay type: cell-based, human; conditions: U266 and ARH-77 MM cells
In short: as §2

U266 MM cells [8] = assay: MTT cell viability assay; assay type: cell-based, human; conditions: read-out: IC50 cell viability, U266, 72 hours
[9] = test system: twenty one purified human protein kinases
AKT2 = AKT2 (Homo sapiens, UniProt P31751); conditions: read-out: IC50 kinase activity, AKT2; 10 concentrations, 100 μM highest
STAT1 = STAT1 (Homo sapiens, UniProt P42224); assay: Western blot, cytokine-induced STAT1 phosphorylation; assay type: cell-based; conditions: MM.1S, IFN-α stimulated, 2 hours pre-treatment
In short: (§4)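 MM.1S cells were serum-starved for 24 h, then pre-treated for 2 h with test compound (2.5–10 μM), a reference STAT3 inhibitor (2.5–20 μM) or DMSO. IFN-α (25ng/ml) was added for 30 min in the presence or absence of test compound. Western blots of RIPA lysates were probed for p-STAT1 (Tyr701) or p-STAT2 (Tyr690).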

Fgr = Fgr (Homo sapiens, UniProt P09769); conditions: read-out: IC50 kinase activity, Fgr; 10 concentrations, 100 μM highest
LcK = LcK (Homo sapiens, UniProt P06239); conditions: read-out: IC50 kinase activity, LcK; 10 concentrations, 100 μM highest
BRK = BRK (Homo sapiens, UniProt Q13882); conditions: read-out: IC50 kinase activity, BRK; 10 concentrations, 100 μM highest
JAK3 = JAK3 (Homo sapiens, UniProt P52333); conditions: read-out: IC50 kinase activity, JAK3; 10 concentrations, 100 μM highest
JNK2 = JNK2 (Homo sapiens, UniProt P45984); conditions: read-out: IC50 kinase activity, JNK2; 10 concentrations, 100 μM highest
STAT3 [10] = biological target: T1, STAT3; assay: STAT3 nuclear localization, immunofluorescence staining; assay type: cell-based; conditions: U266 cells
[11] = test system: STAT3 downstream target genes; assay: RT-PCR of STAT3 downstream target genes; assay type: cell-based, human; conditions: U266 and ARH-77, 24-h
Lyn = Lyn (Homo sapiens, UniProt P07948); conditions: read-out: IC50 kinase activity, Lyn; 10 concentrations, 100 μM highest
CDK1/CyclinB = CDK1/CyclinB (Homo sapiens, UniProt P06493); conditions: read-out: IC50 kinase activity, CDK1/CyclinB; 10 concentrations, 100 μM highest
PKC-a = PKC-a (Homo sapiens, UniProt P17252); conditions: read-out: IC50 kinase activity, PKC-a; 10 concentrations, 100 μM highest
Fyn = Fyn (Homo sapiens, UniProt P06241); conditions: read-out: IC50 kinase activity, Fyn; 10 concentrations, 100 μM highest
U266 cells = assay: Synergy of LLL12 and lenalidomide, combinational index; assay type: cell-based, human; conditions: LLL12 combined with lenalidomide, U266, all combinations; CI < 1 = synergism
ARH-77 MM cells [12] = assay: Annexin-V/PI flow cytometry apoptosis; assay type: cell-based, human; conditions: 24 hours
In short: as §3

ZAP-70 = ZAP-70 (Homo sapiens, UniProt P43403); conditions: read-out: IC50 kinase activity, ZAP-70; 10 concentrations, 100 μM highest
ARH-77 MM cells [13] = assay: MTT cell viability assay; assay type: cell-based, human; conditions: read-out: IC50 cell viability, ARH-77, 72 hours
CSK = CSK (Homo sapiens, UniProt P41240); conditions: read-out: IC50 kinase activity, CSK; 10 concentrations, 100 μM highest
STAT2 = STAT2 (Homo sapiens, UniProt P52630); assay: Western blot, cytokine-induced STAT2 phosphorylation; assay type: cell-based; conditions: MM.1S, IFN-α stimulated, 2 hours pre-treatment
In short: as §4

FAK = FAK (Homo sapiens, UniProt Q05397); conditions: read-out: IC50 kinase activity, FAK; 10 concentrations, 100 μM highest

T1 sequence (P40763 whole entry): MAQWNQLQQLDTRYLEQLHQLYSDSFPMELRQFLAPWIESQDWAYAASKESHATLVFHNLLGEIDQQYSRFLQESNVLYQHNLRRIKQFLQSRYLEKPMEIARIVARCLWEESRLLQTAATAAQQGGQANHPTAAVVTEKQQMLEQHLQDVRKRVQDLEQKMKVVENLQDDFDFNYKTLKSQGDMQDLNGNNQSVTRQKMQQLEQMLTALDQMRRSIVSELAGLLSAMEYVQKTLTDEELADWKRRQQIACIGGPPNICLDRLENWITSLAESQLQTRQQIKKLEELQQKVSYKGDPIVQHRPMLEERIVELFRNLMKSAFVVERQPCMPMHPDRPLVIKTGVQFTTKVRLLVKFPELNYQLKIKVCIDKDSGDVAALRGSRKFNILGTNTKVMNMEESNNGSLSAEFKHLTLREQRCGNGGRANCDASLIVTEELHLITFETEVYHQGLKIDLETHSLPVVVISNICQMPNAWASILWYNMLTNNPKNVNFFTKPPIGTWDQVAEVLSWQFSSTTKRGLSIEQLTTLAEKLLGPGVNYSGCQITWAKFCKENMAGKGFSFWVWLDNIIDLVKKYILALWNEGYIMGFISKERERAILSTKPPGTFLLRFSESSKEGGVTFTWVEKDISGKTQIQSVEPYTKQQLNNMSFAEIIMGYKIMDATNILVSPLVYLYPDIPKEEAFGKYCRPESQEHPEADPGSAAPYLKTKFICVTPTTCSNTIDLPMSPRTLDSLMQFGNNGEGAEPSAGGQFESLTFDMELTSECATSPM
AKT2, sequence (P31751 whole entry): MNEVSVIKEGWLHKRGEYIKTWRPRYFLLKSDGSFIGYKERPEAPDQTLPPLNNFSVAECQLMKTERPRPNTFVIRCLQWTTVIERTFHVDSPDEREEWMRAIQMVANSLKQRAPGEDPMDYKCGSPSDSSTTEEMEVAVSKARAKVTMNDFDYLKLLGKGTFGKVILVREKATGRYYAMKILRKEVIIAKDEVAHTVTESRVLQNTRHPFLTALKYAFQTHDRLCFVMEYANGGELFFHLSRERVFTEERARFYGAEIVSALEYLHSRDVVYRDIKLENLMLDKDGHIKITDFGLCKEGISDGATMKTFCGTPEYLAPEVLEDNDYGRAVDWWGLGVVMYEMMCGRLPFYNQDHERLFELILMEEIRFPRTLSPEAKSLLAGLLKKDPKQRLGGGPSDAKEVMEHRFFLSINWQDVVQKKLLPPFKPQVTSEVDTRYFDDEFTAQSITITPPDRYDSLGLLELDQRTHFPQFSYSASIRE
PDGFR-a, sequence (P16234 24-1089): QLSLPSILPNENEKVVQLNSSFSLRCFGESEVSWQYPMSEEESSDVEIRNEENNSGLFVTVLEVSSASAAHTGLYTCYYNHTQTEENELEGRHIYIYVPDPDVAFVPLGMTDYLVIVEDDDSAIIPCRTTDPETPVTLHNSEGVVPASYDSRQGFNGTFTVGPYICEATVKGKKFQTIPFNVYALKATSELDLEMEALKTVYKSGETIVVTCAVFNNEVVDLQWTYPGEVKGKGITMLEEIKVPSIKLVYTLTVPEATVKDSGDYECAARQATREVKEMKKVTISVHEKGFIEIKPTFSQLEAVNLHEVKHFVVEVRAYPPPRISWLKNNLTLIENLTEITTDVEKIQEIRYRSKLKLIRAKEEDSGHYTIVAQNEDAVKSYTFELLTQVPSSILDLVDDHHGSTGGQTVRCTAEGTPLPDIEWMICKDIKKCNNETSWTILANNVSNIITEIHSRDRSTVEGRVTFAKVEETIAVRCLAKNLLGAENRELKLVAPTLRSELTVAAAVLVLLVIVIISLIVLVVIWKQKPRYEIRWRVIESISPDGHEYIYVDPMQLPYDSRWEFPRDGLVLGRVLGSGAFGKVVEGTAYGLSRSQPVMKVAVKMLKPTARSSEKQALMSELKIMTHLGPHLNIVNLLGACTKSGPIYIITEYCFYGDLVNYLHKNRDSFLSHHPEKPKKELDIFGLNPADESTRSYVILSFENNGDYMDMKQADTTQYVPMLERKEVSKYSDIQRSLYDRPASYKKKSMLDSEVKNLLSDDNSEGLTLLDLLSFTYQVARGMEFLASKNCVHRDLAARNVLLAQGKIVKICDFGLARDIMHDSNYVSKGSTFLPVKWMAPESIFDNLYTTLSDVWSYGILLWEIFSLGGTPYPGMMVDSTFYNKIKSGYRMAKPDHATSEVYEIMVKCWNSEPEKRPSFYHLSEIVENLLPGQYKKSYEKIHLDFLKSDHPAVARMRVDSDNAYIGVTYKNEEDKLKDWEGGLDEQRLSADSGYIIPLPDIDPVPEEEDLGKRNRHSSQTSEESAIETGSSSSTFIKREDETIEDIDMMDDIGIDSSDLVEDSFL
CSK, sequence (P41240 whole entry): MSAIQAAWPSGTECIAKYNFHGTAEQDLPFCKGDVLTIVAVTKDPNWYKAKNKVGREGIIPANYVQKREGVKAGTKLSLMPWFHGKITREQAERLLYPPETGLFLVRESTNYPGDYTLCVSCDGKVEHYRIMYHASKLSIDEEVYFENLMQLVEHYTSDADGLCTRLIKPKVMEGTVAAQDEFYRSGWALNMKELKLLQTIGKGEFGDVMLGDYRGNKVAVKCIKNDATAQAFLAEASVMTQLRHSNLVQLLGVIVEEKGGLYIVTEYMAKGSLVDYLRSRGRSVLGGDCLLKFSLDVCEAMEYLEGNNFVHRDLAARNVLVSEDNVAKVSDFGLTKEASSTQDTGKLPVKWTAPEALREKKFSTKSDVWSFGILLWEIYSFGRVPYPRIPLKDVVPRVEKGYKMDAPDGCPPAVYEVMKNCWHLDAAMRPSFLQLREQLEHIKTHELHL
PAK1, sequence (Q13153 whole entry): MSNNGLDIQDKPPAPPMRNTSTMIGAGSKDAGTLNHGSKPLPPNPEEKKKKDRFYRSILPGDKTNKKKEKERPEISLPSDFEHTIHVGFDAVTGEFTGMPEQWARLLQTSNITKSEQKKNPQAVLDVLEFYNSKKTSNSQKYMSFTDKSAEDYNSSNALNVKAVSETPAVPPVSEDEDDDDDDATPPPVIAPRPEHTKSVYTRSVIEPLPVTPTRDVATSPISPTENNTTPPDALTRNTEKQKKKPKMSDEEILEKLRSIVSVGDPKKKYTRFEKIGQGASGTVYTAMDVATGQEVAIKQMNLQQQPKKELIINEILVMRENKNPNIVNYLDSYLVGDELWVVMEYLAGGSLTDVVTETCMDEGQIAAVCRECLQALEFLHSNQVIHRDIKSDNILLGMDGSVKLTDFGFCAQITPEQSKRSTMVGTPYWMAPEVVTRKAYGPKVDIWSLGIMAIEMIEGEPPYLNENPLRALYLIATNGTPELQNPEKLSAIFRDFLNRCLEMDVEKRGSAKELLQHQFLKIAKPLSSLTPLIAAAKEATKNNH
BRK, sequence (Q13882 whole entry): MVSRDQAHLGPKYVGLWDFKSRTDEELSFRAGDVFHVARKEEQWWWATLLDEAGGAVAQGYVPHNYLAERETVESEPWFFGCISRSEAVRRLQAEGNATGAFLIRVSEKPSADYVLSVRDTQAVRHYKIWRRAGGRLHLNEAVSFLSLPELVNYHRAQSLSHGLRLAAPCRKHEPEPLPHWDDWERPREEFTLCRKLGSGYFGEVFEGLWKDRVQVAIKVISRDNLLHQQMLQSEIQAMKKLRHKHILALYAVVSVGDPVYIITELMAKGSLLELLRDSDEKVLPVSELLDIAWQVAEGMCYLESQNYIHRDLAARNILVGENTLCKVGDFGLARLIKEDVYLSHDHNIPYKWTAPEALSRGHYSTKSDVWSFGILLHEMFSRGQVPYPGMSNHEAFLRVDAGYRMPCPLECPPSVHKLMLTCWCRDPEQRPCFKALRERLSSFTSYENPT
LcK, sequence (P06239 whole entry): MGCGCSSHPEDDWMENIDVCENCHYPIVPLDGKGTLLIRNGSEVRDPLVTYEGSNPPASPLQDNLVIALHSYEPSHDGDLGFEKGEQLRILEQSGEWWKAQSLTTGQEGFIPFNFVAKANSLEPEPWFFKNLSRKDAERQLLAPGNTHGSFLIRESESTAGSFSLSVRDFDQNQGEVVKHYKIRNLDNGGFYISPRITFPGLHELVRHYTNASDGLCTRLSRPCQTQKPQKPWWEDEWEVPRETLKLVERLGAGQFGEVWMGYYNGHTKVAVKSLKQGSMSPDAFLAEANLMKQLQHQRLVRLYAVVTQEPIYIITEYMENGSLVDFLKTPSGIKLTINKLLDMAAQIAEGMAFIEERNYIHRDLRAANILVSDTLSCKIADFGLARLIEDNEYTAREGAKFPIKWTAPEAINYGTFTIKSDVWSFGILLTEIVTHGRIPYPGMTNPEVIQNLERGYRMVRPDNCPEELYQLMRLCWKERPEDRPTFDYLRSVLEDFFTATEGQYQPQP
CDK1/CyclinB, sequence (P06493 whole entry): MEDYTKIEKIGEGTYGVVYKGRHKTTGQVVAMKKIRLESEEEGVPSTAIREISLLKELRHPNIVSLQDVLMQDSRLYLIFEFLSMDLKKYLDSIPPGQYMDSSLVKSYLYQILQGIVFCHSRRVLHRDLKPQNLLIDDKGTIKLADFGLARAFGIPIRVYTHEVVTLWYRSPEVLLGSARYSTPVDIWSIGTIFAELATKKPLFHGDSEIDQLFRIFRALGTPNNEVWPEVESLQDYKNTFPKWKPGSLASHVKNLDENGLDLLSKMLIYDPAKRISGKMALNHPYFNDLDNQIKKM
CDK1/CyclinB, sequence (P14635 whole entry partner): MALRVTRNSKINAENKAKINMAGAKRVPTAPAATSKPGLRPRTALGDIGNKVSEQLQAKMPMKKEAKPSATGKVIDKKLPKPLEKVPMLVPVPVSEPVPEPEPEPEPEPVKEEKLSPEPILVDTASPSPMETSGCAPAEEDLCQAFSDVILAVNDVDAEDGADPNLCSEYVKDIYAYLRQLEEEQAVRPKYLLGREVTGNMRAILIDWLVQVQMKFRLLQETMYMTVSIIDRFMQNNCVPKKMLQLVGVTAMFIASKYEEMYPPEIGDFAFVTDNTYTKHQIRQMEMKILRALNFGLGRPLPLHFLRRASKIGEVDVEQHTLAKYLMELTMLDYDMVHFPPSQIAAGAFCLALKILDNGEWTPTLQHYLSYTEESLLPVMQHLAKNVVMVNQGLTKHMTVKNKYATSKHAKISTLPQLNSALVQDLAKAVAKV

Compound: O=[N+]([O-])c1ccc2c(c1)S(=O)(=O)C=C2 [Stattic, reference compound]
- IL-6 and IFN-α induced STAT3 phosphorylation (STAT3 [1]): much less potent than LLL12

Compound: Nc1cccc2c1CN(C1CCC(=O)NC1=O)C2=O (stereo not shown) [lenalidomide, Lenalidomide, reference compound]
- cell viability (MM1.S MM cells; lenalidomide alone): dose-dependent reduction of cell viability

Compound: NS(=O)(=O)c1cccc2c1C(=O)c1cccc(O)c1C2=O [LLL12]
- reduction of STAT3 DNA binding activity (STAT3 [2]; 2.5μM): 30–33%
- reduction of STAT3 DNA binding activity (STAT3 [2]; 5μM): 58–69%
- STAT4 phosphorylation by IL-4 (STAT4): did not prevent phosphorylation
- phosphorylation of ERK(1/2) (ERK(1/2); ARH-77 MM cells, 5μM): slightly reduced
- phosphorylation of ERK(1/2) (ERK(1/2); U266 MM cells): even increased
- IC50 (PAK2): > 100 µM
- phosphorylation of Src (Src): not reduced significantly
- IC50 (IKKb): > 100 µM
- IC50 (PKC-d): > 100 µM
- IC50 (FGFR2): > 100 µM
- cleaved caspase-3 and cleaved PARP (RPMI-8226): did not induce
- Apoptosis (Annexin V/PI) (U266 MM cells [3]; U266, 2.5μM): 38.2%
- Apoptosis (Annexin V/PI) (U266 MM cells [3]; U266, 5μM): 53.3%
- STAT6 phosphorylation by IL-4 (STAT6): did not prevent phosphorylation
- effect on normal cells [4]: little effects
- effect on normal cells [5]: little effects
- STAT3 phosphorylation in tumors (ARH-77 MM tumor cells; Western blot): inhibited STAT3 phosphorylation
- tumor volume (ARH-77 MM tumor cells; p < 0.05): significantly suppressed
- tumor weight (ARH-77 MM tumor cells; p < 0.05): significantly suppressed
- IC50 (BMX): > 100 µM
- STAT3 phosphorylation at Tyr 705 (STAT3 [6]; U266 and ARH-77, 2.5μM or 5μM, 24 hours): inhibited STAT3 phosphorylation
- STAT3 phosphorylation (STAT3 [6]; primary human MM cells from three patients): inhibited STAT3 phosphorylation
- IC50 (JNK1): > 100 µM
- IC50 (PDGFR-a): > 100 µM
- IC50 (PAK1): > 100 µM
- IL-6 increased cell proliferation/viability (MM1.S MM cells; IL-6 for 48 hours, MTT): blocked
- bodyweights of treated mice [7]: not reduced
- phosphorylation of mTOR (mTOR): not reduced significantly
- IC50 (U266 MM cells [8]): 490 nM
- IC50 ([9]; read-out: IC50, kinases which contain an SH2 domain, BMX, BRK, CSK, Fgr, Fyn, JAK3, LcK, Lyn, ZAP-70, 57.19 μM to > 100 μM): ≥ 57.2 µM
- IC50 ([9]; read-out: IC50, other protein kinases, AKT2, CDK1/cyclin B, FAK, FGFR2, IKKβ, JNK1, JNK2, PAK1, PAK2, PDGFR-α, PKC-α, PKC-δ, 91.76 μM to > 100 μM): ≥ 91.8 µM
- IC50 (AKT2): 91.8 µM
- STAT1 phosphorylation (STAT1): but not STAT1 or STAT2
- IC50 (Fgr): 57.2 µM
- IC50 (LcK): > 100 µM
- IC50 (BRK): > 100 µM
- IC50 (JAK3): 89.7 µM
- IC50 (JNK2): > 100 µM
- STAT3 nuclear localization (STAT3 [10]): most STAT3 was retained in cytoplasm and absent in nuclei
- transcription of cyclin D1, survivin, Bcl-2, Bcl-XL, DNMT1 [11]: inhibition of the transcription of all five
- IC50 (Lyn): > 100 µM
- IC50 (CDK1/CyclinB): > 100 µM
- IC50 (PKC-a): > 100 µM
- IC50 (Fyn): > 100 µM
- Combinational Index (CI) (U266 cells): less than 1
- Apoptosis (Annexin V/PI) (ARH-77 MM cells [12]; ARH-77, 2.5μM): 70.8%
- Apoptosis (Annexin V/PI) (ARH-77 MM cells [12]; ARH-77, 5μM): 73.5%
- IC50 (ZAP-70): > 100 µM
- IC50 (ARH-77 MM cells [13]): 1960 nM
- IL-6 and IFN-α induced STAT3 phosphorylation (STAT3 [1]): prevented phosphorylation of STAT3
- IC50 (CSK): 73.9 µM
- STAT2 phosphorylation (STAT2): but not STAT1 or STAT2
- IC50 (FAK): > 100 µM
